According to ChEMBL document CHEMBL1141811, “Remangilones A-C, new cytotoxic triterpenes from Physena madagascariensis” (J Nat Prod, 1999):
pIC50: −log10 of the molar value. Calls of active or inactive are those of the source. The rule behind the calls is not given here.

Experiments:
[1] = test system: MDA-MB-435; assay: Cytotoxicity against human MDA-MB-435 cells assessed as change from polarized to spherical cellular morphology by SRB assay; format: functional, cell-based
[2] = test system: MDA-MB-435; assay: Cytotoxicity against human MDA-MB-435 cells at 2.3 uM treated for 24 hrs and subsequently cultured in drug-free medium for 96 hrs by SRB assay; format: functional, cell-based
How it was run: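 MDA-MB-435 cells in DFCI-1 medium, seeded in triplicate at 4000/well and attached 24 h at 37 °C. Exposed to 2.3 μM compound for 24 h at 37 °C, then cultured in drug-free DFCI-1 medium for 96 h. Viability read by SRB staining with absorbance at 550 nm.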

[3] = test system: MDA-MB-231; assay: Cytotoxicity against human MDA-MB-231 cells assessed as change from polarized to spherical cellular morphology by SRB assay; format: functional, cell-based
[4] = test system: MDA-MB-435; assay: Cytotoxicity against human MDA-MB-435 cells by SRB assay; format: functional, cell-based
How it was run: (§1)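 Cells washed in PBS, resuspended in DFCI-1 medium and seeded in triplicate at 4000/0.2 mL/well. After 24 h attachment (37 °C, 6.5% CO2), cells got 0.1–40.0 μM compound (DMSO below 0.2% final; DMSO controls) for 48 h. Cells were then PBS-washed and SRB-stained, and dye was redissolved in 10 mM Tris·HCl and read at 550 nm. IC50 taken as 50% reduction of relative cell number.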

[5] = Cytotoxicity against human 70N cells by SRB assay; format: cell-based; how it was run: as §1
[6] = test system: MDA-MB-231; assay: Cytotoxicity against human MDA-MB-231 cells by SRB assay; format: functional, cell-based; how it was run: as §1
[7] = test system: MDA-MB-435; assay: Induction of apoptosis in human MDA-MB-435 cells assessed as change in nuclear morphology at 2.3 uM by fluorescence microscopy; format: functional, cell-based
How it was run: (§2)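 MDA-MB-435 cells plated in DFCI-1 medium at (3-5) × 10^4 cells/35-mm dish and attached 24 h (37 °C, 6.5% CO2). Treated 48 h, then attached cells were examined by fluorescence microscopy for nuclear shrinkage and chromatin condensation or fragmentation. 50 nM paclitaxel served as positive control.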

[8] = test system: MDA-MB-435; assay: Induction of apoptosis in human MDA-MB-435 cells assessed as change in nuclear morphology at 50 nM by fluorescence microscopy; format: functional, cell-based; how it was run: as §2

CC1=C2CC[C@]3(C)[C@H](CC=C4[C@@H]5CC(C)(C)CC[C@@H]5C(=O)[C@H](O)[C@]43C)[C@@]2(C)C=C(O)C1=O [REMANGILONE A]
Activity [1]: Active | Activity [2]: Active | Activity [3]: Active | pIC50 [4]: 5.07 | pIC50 [5]: 4.39 | pIC50 [6]: 5.18 | Activity [7]: Active

CC(=O)O[C@H]1C(=O)[C@@]2(C)[C@H]([C@H](OC(=O)c3ccccc3)[C@]3(O)C[C@H](OC(=O)[C@H](O)[C@@H](NC(=O)c4ccccc4)c4ccccc4)C(C)=C1C3(C)C)[C@]1(OC(C)=O)CO[C@@H]1C[C@@H]2O
Activity [8]: Active
